Test results taken from ChEMBL document CHEMBL5705888, “Substrate specificity and inhibitors of LRRK2, a protein kinase mutated in Parkinson's disease” (Biochem J, 2009).

Legend:
[1] = target: Rho-associated protein kinase 2 (Homo sapiens, UniProt O75116); assay: Inhibition of His6-tagged ROCK2 (2 to 543 residues) (unknown origin) using peptide as substrate incubated for 15 mins in presence of ATP by immunoblotting analysis
[2] = target: Serine/threonine-protein kinase pim-2 (Homo sapiens) (UniProt Q9P1W9); assay: Inhibition of PIM2 (unknown origin) at 1 uM incubated for 30 mins in presence of [gamma-33P]ATP by multidrop micro reagent based assay relative to control; values are per cent of control
[3] = target: Leucine-rich repeat serine/threonine-protein kinase 2 (Homo sapiens, UniProt Q5S007, A2016T/G2019S); assay: Inhibition of GST-tagged LRRK2 G2019S/A2016T mutant (1326 to 2527 residues) (unknown origin) in presence of ATP
[4] = target: Protein kinase C alpha type (Homo sapiens) (UniProt P17252); assay: Inhibition of PKCalpha (unknown origin) at 10 uM incubated for 30 mins in presence of [gamma-33P]ATP by multidrop micro reagent based assay relative to control; values are per cent of control
[5] = target: Leucine-rich repeat serine/threonine-protein kinase 2 (Homo sapiens, UniProt Q5S007); assay: Inhibition of LRRK2 (unknown origin) at 10 uM incubated for 30 mins in presence of [gamma-33P]ATP by multidrop micro reagent based assay relative to control
[6] = target: Serine/threonine-protein kinase N2 (Homo sapiens) (UniProt Q16513); assay: Inhibition of PRK2 (unknown origin) at 10 uM incubated for 30 mins in presence of [gamma-33P]ATP by multidrop micro reagent based assay relative to control
Summary of the method: (§1)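 Single-concentration screen across a panel of 85 protein kinases. Activity is expressed as a percentage of control incubations run without inhibitor.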

[7] = target: Ribosomal protein S6 kinase alpha-5 (Homo sapiens) (UniProt O75582); assay: Inhibition of MSK1 (unknown origin) at 10 uM incubated for 30 mins in presence of [gamma-33P]ATP by multidrop micro reagent based assay relative to control; summary of the method: as §1
[8] = target: Dual specificity tyrosine-phosphorylation-regulated kinase 1A (Homo sapiens) (UniProt Q13627); assay: Inhibition of DYRK1A (unknown origin) at 10 uM incubated for 30 mins in presence of [gamma-33P]ATP by multidrop micro reagent based assay relative to control; values are per cent of control
[9] = target: Serine/threonine-protein kinase 26 (Homo sapiens) (UniProt Q9P289); assay: Inhibition of MST4 (unknown origin) at 10 uM incubated for 30 mins in presence of [gamma-33P]ATP by multidrop micro reagent based assay relative to control; summary of the method: as §1
[10] = target: Tyrosine-protein kinase SYK (Homo sapiens) (UniProt P43405); assay: Inhibition of SYK (unknown origin) at 10 uM incubated for 30 mins in presence of [gamma-33P]ATP by multidrop micro reagent based assay relative to control; values are per cent of control
[11] = target: Ephrin type-A receptor 2 (Homo sapiens) (UniProt P29317); assay: Inhibition of EPH A2 (unknown origin) at 10 uM incubated for 30 mins in presence of [gamma-33P]ATP by multidrop micro reagent based assay relative to control; values are per cent of control
[12] = target: Serine/threonine-protein kinase D1 (Homo sapiens) (UniProt Q15139); assay: Residual activity of PKD1 (unknown origin) at 10 uM incubated for 30 mins in presence of [gamma-33P]ATP by multidrop micro reagent based assay relative to control
[13] = target: Insulin-like growth factor 1 receptor (Homo sapiens) (UniProt P08069); assay: Inhibition of IGF-1R (unknown origin) at 10 uM incubated for 30 mins in presence of [gamma-33P]ATP by multidrop micro reagent based assay relative to control
[14] = target: Mitogen-activated protein kinase 13 (Homo sapiens) (UniProt O15264); assay: Residual activity of p38delta MAPK (unknown origin) at 10 uM incubated for 30 mins in presence of [gamma-33P]ATP by multidrop micro reagent based assay relative to control
[15] = target: T1, Ephrin type-B receptor 3 (Homo sapiens) (UniProt P54753); assay: Inhibition of EPH-B3 (unknown origin) at 10 uM incubated for 30 mins in presence of [gamma-33P]ATP by multidrop micro reagent based assay relative to control; values are per cent of control
T1 sequence (whole entry): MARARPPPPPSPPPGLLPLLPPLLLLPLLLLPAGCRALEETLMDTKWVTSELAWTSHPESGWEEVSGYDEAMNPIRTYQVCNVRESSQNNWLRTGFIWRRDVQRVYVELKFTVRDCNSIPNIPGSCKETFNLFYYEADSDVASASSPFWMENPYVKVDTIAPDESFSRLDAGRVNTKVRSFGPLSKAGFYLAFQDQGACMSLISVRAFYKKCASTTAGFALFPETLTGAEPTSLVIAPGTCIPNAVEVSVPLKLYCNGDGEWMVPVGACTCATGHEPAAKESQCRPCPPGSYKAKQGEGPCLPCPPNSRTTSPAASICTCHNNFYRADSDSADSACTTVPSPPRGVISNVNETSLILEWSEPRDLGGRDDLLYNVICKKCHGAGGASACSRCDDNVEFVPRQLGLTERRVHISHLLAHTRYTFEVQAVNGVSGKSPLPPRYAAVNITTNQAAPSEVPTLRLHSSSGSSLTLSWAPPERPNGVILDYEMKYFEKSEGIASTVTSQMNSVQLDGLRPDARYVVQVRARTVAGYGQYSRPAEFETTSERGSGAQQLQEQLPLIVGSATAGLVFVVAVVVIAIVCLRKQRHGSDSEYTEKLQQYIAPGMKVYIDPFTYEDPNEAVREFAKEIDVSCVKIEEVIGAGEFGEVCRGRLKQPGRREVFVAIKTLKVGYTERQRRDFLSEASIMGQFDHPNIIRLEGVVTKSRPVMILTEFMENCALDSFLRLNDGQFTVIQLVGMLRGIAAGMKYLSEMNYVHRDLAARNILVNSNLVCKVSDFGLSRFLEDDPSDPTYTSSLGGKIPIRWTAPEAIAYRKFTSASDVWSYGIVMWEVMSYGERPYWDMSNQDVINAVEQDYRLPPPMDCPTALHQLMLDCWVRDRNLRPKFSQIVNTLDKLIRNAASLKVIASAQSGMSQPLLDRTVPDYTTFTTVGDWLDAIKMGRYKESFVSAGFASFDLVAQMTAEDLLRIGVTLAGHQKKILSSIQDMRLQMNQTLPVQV

[16] = target: Misshapen-like kinase 1 (Homo sapiens) (UniProt Q8N4C8); assay: Inhibition of MINK1 (unknown origin) at 10 uM incubated for 30 mins in presence of [gamma-33P]ATP by multidrop micro reagent based assay relative to control; values are per cent of control

Sequence of Leucine-rich repeat serine/threonine-protein kinase 2 (Homo sapiens, UniProt Q5S007, A2016T/G2019S) (Q5S007 whole entry A2016T/G2019S, the tested form may be a part): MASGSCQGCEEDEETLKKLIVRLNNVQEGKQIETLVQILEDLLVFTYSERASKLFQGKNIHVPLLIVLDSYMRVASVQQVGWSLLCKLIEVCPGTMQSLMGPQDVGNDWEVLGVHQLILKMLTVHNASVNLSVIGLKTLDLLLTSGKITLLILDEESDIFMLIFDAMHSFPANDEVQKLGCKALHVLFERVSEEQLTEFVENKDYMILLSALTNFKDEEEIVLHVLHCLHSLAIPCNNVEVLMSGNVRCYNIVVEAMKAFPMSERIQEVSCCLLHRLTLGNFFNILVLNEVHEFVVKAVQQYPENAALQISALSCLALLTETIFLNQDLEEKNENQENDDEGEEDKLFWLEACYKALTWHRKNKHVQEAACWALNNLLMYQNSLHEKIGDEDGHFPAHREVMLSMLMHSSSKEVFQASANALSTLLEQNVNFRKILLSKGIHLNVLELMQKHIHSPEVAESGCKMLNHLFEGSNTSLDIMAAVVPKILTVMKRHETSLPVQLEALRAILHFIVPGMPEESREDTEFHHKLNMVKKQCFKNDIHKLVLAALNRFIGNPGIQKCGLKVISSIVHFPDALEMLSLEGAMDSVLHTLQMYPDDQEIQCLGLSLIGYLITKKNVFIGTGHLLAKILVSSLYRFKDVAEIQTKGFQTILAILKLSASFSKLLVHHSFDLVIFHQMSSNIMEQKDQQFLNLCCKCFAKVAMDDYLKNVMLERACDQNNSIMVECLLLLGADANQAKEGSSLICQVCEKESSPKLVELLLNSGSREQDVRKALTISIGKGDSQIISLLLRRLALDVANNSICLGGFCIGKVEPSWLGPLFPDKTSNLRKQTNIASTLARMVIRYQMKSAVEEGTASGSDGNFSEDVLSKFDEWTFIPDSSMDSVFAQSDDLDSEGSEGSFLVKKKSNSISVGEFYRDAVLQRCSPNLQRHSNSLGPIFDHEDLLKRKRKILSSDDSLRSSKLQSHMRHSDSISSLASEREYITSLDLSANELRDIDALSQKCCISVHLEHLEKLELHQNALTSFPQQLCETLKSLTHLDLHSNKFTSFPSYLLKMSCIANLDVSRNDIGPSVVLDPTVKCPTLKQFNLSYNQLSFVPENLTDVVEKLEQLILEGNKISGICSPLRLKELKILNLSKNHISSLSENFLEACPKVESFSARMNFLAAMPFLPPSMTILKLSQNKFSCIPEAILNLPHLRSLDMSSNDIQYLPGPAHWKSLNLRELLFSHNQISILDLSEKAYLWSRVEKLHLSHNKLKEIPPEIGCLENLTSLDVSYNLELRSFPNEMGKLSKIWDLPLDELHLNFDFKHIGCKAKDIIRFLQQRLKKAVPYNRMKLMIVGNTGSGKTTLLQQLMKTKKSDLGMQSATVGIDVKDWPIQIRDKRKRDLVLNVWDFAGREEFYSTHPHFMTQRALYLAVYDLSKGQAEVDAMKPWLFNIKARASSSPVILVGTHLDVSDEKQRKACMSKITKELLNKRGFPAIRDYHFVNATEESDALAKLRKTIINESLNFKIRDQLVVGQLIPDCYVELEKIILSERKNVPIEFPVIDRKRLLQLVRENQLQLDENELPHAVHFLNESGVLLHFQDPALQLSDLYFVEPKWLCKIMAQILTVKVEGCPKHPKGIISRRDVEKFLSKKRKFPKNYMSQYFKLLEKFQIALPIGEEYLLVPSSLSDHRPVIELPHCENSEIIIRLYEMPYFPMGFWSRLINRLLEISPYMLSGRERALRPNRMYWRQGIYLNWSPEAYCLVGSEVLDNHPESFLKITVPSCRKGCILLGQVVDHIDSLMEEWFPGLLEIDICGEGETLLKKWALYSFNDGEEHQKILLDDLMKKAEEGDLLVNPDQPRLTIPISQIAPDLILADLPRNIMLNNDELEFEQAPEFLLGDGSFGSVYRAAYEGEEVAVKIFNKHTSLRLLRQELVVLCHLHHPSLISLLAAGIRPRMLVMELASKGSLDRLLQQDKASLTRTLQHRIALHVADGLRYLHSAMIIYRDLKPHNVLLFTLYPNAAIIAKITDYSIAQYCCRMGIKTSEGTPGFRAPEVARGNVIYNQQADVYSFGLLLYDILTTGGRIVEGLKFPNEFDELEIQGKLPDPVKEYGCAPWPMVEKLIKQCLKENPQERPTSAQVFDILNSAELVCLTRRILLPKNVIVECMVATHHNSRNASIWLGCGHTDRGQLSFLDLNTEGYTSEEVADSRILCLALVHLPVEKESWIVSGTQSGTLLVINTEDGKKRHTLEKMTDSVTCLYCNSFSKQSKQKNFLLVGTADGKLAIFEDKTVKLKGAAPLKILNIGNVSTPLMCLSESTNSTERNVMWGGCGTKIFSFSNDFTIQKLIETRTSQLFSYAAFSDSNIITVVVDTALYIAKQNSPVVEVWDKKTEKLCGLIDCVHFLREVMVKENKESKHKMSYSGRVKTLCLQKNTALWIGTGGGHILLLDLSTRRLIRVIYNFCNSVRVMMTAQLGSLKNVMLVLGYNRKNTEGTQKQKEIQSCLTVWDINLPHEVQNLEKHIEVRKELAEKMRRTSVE
Sequence of Leucine-rich repeat serine/threonine-protein kinase 2 (Homo sapiens, UniProt Q5S007) (Q5S007 whole entry): as the sequence (Q5S007 whole entry A2016T/G2019S, the tested form may be a part) above, with T2016A, S2019G counted along it
Sequence of Rho-associated protein kinase 2 (O75116 whole entry, the tested form may be a part): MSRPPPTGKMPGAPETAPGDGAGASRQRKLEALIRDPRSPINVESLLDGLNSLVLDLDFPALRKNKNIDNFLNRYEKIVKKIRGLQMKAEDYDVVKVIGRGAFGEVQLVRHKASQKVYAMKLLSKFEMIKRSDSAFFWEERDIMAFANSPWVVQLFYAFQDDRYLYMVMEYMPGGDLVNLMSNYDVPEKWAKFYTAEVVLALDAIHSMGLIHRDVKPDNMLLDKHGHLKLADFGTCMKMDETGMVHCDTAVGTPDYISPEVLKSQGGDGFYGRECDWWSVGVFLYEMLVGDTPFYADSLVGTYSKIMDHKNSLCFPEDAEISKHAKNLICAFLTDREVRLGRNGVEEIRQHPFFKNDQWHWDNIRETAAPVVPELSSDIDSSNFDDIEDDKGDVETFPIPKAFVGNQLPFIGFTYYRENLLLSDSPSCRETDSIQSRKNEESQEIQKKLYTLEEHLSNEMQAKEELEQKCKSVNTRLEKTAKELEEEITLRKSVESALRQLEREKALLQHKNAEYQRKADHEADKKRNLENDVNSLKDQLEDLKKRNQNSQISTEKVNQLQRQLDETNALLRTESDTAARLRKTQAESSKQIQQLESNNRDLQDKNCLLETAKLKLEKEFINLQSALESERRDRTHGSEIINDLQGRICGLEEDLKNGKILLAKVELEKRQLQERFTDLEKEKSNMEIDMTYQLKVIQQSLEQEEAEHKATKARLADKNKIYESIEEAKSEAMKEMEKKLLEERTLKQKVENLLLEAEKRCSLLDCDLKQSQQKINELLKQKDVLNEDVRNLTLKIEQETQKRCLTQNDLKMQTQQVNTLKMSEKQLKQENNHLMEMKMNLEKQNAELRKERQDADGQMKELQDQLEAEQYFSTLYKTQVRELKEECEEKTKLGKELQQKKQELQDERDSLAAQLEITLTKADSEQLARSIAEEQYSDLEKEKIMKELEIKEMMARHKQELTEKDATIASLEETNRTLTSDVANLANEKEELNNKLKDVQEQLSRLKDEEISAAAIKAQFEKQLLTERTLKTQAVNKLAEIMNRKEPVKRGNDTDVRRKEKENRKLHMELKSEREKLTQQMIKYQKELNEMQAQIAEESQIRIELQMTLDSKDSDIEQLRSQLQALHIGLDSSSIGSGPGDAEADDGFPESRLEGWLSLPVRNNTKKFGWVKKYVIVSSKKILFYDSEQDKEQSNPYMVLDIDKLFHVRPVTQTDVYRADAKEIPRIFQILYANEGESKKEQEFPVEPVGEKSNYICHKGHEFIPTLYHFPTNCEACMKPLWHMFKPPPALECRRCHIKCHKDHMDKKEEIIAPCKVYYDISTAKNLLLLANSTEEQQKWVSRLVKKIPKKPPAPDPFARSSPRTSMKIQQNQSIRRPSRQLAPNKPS
Sequence of Serine/threonine-protein kinase D1 (Homo sapiens) (Q15139 whole entry, looked up): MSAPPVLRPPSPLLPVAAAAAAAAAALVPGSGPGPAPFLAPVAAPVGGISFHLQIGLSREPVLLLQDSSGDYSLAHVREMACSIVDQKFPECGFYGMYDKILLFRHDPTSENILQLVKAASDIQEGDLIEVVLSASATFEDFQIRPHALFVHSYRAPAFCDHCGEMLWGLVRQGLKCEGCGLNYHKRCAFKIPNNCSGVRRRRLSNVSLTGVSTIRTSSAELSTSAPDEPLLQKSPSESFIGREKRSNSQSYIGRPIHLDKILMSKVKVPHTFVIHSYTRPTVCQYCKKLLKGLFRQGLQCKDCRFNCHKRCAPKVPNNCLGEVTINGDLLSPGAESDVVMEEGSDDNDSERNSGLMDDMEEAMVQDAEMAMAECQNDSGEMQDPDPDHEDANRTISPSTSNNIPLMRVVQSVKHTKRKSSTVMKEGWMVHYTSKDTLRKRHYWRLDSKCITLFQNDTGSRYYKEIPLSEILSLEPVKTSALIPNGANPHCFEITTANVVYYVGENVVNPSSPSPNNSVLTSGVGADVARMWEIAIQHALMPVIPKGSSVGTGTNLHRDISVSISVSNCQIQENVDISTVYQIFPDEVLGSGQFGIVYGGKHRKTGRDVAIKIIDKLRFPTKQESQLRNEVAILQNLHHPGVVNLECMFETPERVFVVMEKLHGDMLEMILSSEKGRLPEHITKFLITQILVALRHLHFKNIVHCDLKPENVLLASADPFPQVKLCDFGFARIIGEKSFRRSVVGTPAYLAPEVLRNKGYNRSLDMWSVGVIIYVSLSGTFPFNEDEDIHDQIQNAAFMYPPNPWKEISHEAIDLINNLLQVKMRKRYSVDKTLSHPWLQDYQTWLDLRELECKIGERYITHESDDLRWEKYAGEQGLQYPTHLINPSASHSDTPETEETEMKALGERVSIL

`CC1=C(C(=O)Nc2cc3cn[nH]c3cc2F)C(c2ccc(C(F)(F)F)cc2)CC(=O)N1` (stereo unspecified) showed an IC50 [1] of 63 nM and a residual activity [2] of 106%.

`Cc1cncc2cccc(S(=O)(=O)N3CCCNC[C@@H]3C)c12` showed an IC50 [3] of 3300 nM.

In the case of `C[C@@H](N)[C@H]1CC[C@H](C(=O)Nc2ccncc2)CC1`, the residual activity [4] is reported as 52%, the inhibition [5] is reported as 22% and the inhibition [6] is reported as 7%. For the same compound, the inhibition [7] was 41%, the residual activity [8] was 96% and the inhibition [9] was 67%. For the same compound, the residual activity [10] was 94%, the residual activity [11] was 106% and the residual activity [12] was 89%. For the same compound, the inhibition [13] was 99% and the residual activity [14] was 86%.

`O=S(=O)(c1cccc2cnccc12)N1CCCNCC1` [FASUDIL] gave a residual activity [15] of 65% and a residual activity [16] of 54%.
